pIC50, pKi: −log10 of the molar value. Calls of active or inactive are those of the source. No cut-off for these calls is given here.
Experiments:
TA3 [1] = experiment: Growth inhibition of mouse TA3 cells after 3 days incubation in presence of 10^-7 M pyridoxal; assay type: functional; details: for pIC50: Mus musculus, TA3, 72 h, read-out: ID50 (the source's name)
Procedure, shortened: (§1)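 Mouse mammary adenocarcinoma TA3 cells were grown in stationary upright tubes with 10% horse serum and pyridoxal at 10⁻⁷ M (minimal growth) or 10⁻⁵ M. The inoculum was 50 000 cells, with compound added in an equal volume of medium. Cells were incubated for 3 days, and growth was read by protein assay. Five tubes were used per concentration, with repeats for active compounds. The 50% inhibitory concentration was derived.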

TA3 [2] = experiment: Growth inhibition of mouse TA3 cells after 3 days incubation in presence of 10^-5 M pyridoxal; assay type: functional; procedure, shortened: as §1
TA3 [3] = experiment: Growth inhibition of mouse TA3 cells at 10^-4 M after 3 days incubation in presence of 10^-7 M pyridoxal; assay type: functional
Pyridoxal kinase = target: T1, Pyridoxal kinase (Homo sapiens, UniProt O00764); experiment: Noncompetitive inhibition of pyridoxal phosphokinase (unknown origin) using ATP-gamma-[32P]
T1 sequence (O00764 whole entry): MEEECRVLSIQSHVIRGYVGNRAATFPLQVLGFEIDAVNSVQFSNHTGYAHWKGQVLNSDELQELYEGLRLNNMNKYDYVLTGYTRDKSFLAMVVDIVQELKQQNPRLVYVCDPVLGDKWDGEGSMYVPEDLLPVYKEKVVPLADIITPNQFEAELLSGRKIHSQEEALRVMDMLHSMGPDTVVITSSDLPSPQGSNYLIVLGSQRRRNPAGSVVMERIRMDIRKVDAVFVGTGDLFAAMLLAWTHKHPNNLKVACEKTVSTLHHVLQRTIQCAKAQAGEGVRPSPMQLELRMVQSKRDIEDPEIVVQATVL

SMILES | pIC50 (TA3 [1]) | inhibition (TA3 [2]) | ID50 (TA3 [2]) | other results
Cc1c(CO)cnc(/C=N/NC(N)=S)c1O | 5.57 | Active | – | –
C=Cc1ncc(COP(=O)(O)O)c(C=C)c1O | – | – | – | inhibition (TA3 [3]): inactive
C=Cc1ncc(CO)c(CO)c1O | 5.03 | Active | – | –
Cc1c(CO)cnc(/C=N/O)c1O | – | – | – | inhibition (INH) (TA3 [3]): 40%
Cc1c(CO)cnc(CO)c1O | – | – | – | inhibition (TA3 [3]): inactive
C=Cc1c(CO)cnc(CO)c1O | – | – | – | inhibition (TA3 [3]): inactive
Cc1c(CO)cnc(C=O)c1O | – | – | 1.6 ×10⁻⁴ M | ID50 (TA3 [1]): 6 ×10⁻⁵ M
C=Cc1ncc(CO)c(C)c1O.Cl | 5.52 | – | 3.2 ×10⁻⁵ M | pKi (Pyridoxal kinase): 4.17
C=Cc1c(CO)cnc(C)c1O | 8.60 | inactive | – | –
Cc1ncc(CO)c(C)c1O | – | inactive | – | ID50 (TA3 [1]): 6.8 ×10⁻⁸ M
C=Cc1ncc(CO)c(C=C)c1O.Cl | 5.17 | – | 3.2 ×10⁻⁵ M | –
C=Cc1ncc(COP(=O)(O)O)c(C)c1O | – | – | 1.8 ×10⁻⁴ M | ID50 (TA3 [1]): 3.8 ×10⁻⁵ M

From ChEMBL document CHEMBL3243952, “Antagonists of vitamin B6. Simultaneous and stepwise modification of the 2 and 4 positions” (J Med Chem, 1977)
